Assay [1] addresses T1, Topoisomerase I (Bos taurus) (UniProt Q2HPH0).
T1 sequence (whole entry): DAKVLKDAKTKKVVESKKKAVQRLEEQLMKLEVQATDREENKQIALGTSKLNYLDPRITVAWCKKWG
As to the kind of experiment: Inhibition of calf thymus topoisomerase 1-mediated relaxation of supercoiled pBR322 at 10 uM after 15 mins using ethidium bromide staining by UV transilluminator analysis. Put shortly: (§1)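 Topo I with DNA was reacted with compound at 37 °C for 15 min. Reactions were stopped with SDS (0.5% final), then 6× loading buffer (0.1 mM EDTA, 7% glycerol, 0.01% xylene cyanol FF, 0.01% bromophenol blue) was added. Products were separated by gel. Compound concentrations were 1, 10 and 50 µM, and a topo I plus DNA sample without drug served as reference.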

The target of assay [2] is T1, Topoisomerase I (Bos taurus). Kind of assay: Inhibition of calf thymus topoisomerase 1-mediated relaxation of supercoiled pBR322 assessed as increase in cleavable complex level after 15 mins using ethidium bromide staining by UV transilluminator analysis. Put shortly:
as §1

In the next assay the test system is HCT-116. As to the kind of experiment: Cytotoxicity against human HCT116 cells after 3 days by MTT assay. As to conditions: HCT-116, 72 h. Format: functional, cell-based. Put shortly:
(§2)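 After 3 days, MTT (5 mg/mL solution) was added and plates incubated a further 4 h. Formazan was dissolved in DMSO and absorbance read at 570 nm. Survival expressed as percentage of untreated control wells.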

For another assay, the system named is MDA-MB-435. Kind of assay: Cytotoxicity against human MDA-MB-435 cells after 3 days by MTT assay. Format: functional, cell-based. The conditions noted are these: MDA-MB-435, 72 h. Put shortly:
as §2
(In general: Tetrazolium assays rely on reduction of a dye to a coloured formazan, in cell work by metabolically active cells.)

The test system of a further assay is A549. As to the kind of experiment: Cytotoxicity against human A549 cells after 3 days by MTT assay. Format: functional, cell-based. The conditions noted are these: A549, 72 h. Put shortly: as §2
In assay [3] the target is T1, Topoisomerase I (Bos taurus). Kind of assay: Inhibition of calf thymus topoisomerase 1-mediated relaxation of supercoiled pBR322 assessed as formation of nicked DNA at 1 to 50 uM after 15 mins using ethidium bromide staining by UV transilluminator. Put shortly:
as §1

Calls of active or inactive are those of the source. No cut-off for these calls is given here. Bounds are passed on as bounds.

Broadly, the IC50 is the concentration that gives 50% inhibition. Higher therefore signals weaker potency in that assay.

In the case of `CC[C@@]1(O)C(=O)OCc2c1cc1n(c2=O)Cc2cc3ccccc3nc2-1`, in assay [1], the inhibition entry is “Active”. The inhibition entry in assay [2] is “Dose-dependent effect”.

With `CCC1(O)CC(=O)OCc2c1cc1n(c2=O)Cc2c-1nc1ccc(OC)cc1c2C1CCCC1` (racemic), the “topoisomerase I inhibition (qualitative call)” value (from here on “topoisomerase I inhibition”) in assay [1] was “Active”. Also, the figures for the IC50 in the assay with HCT-116, in the assay with MDA-MB-435 and in the assay on A549 were 71.4 nM, 41.5 nM and 730 nM, respectively.

Take `CCC1(O)CC(=O)OCc2c1cc1n(c2=O)Cc2c-1nc1ccc(OC)cc1c2C1CCCCC1` (racemic): the concentration for half-maximal inhibition (IC50) in the assay with HCT-116 was 118 nM; in the assay with MDA-MB-435 it was 76.1 nM; in the assay with A549, 657 nM.

For `CCC1(O)CC(=O)OCc2c1cc1n(c2=O)Cc2c-1nc1ccc(OC)cc1c2C(=O)C1CC1` (racemic), the IC50 turned out to be 5.93 nM with HCT-116, 48.2 nM in the assay with MDA-MB-435 and 2480 nM with A549.

In the case of `CCC1(O)CC(=O)OCc2c1cc1n(c2=O)Cc2c-1nc1ccc(OC)cc1c2C(=O)C1CCCC1` (racemic), in assay [1], the “topoisomerase I inhibition” value was “Active”. Also, in assay [2], the inhibition result was “Dose-dependent effect”. Moreover, the half-maximal inhibitory concentration (IC50) in the assay on HCT-116 was 2.17 nM; in the assay with MDA-MB-435, under 1 nM; in the assay on A549 it was 430 nM. Also, in assay [3], the inhibition result is “Active”.

For the compound `CCC1(O)CC(=O)OCc2c1cc1n(c2=O)Cc2c-1nc1ccc(OC)cc1c2C(=O)C1CCCCC1` (racemic), the figures for the IC50 with HCT-116, in the assay with MDA-MB-435 and in the assay on A549 were 446 nM, under 1 nM and 669 nM, respectively.

With `CCC(=O)c1c2c(nc3ccc(OC)cc13)-c1cc3c(c(=O)n1C2)COC(=O)CC3(O)CC` (racemic), the IC50 with HCT-116 is 56 nM; in the assay on MDA-MB-435, 63.3 nM; with A549, 8960 nM.

Take `CCCC(=O)c1c2c(nc3ccc(OC)cc13)-c1cc3c(c(=O)n1C2)COC(=O)CC3(O)CC` (racemic): the IC50 in the assay with HCT-116 is 268 nM; in the assay on MDA-MB-435 it was 198 nM; in the assay with A549 it was 14100 nM.

For the compound `CCCCC(=O)c1c2c(nc3ccc(OC)cc13)-c1cc3c(c(=O)n1C2)COC(=O)CC3(O)CC` (racemic), the IC50 with HCT-116 turned out to be 277 nM; in the assay on MDA-MB-435, 198 nM; with A549 it was 7030 nM.

`CCCCCCC(=O)c1c2c(nc3ccc(OC)cc13)-c1cc3c(c(=O)n1C2)COC(=O)CC3(O)CC` (racemic): the “topoisomerase I inhibition” value in assay [1] was “Active”. Besides, the IC50 in the assay on HCT-116 came to 317 nM; in the assay on MDA-MB-435, 133 nM; in the assay on A549, 478 nM.

For `CCC1(O)CC(=O)OCc2c1cc1n(c2=O)Cc2c-1nc1ccc(OC)cc1c2C(=O)C(C)C` (racemic), the IC50 with HCT-116 came to 404 nM; in the assay on MDA-MB-435, 21.6 nM; with A549, 2270 nM.

Regarding `CCC1(O)CC(=O)OCc2c1cc1n(c2=O)Cc2c-1nc1ccc(OC)cc1c2C(=O)c1ccco1` (racemic), the “topoisomerase I inhibition” value in assay [1] is “Active”. In assay [2], the inhibition result was “Dose-dependent effect”. Further, the concentration for half-maximal inhibition (IC50) in the assay with HCT-116 was 294 nM; in the assay on MDA-MB-435 it was 2.18 nM; in the assay on A549, under 1 nM. In addition, in assay [3], the inhibition entry was “Active”.

On to `CCC1(O)CC(=O)OCc2c1cc1n(c2=O)Cc2c-1nc1ccc(OC)cc1c2C(=O)c1cccs1` (racemic), for which, in assay [1], the “topoisomerase I inhibition” value is “Active”. Also, the results for the IC50 in the assay on HCT-116, in the assay on MDA-MB-435 and in the assay with A549 were 2190 nM, 1610 nM and 607 nM, respectively.

As for `CCC1(O)CC(=O)OCc2c1cc1n(c2=O)Cc2c-1nc1ccc(OC)cc1c2C(=O)c1ccccc1` (racemic), the IC50 in the assay on HCT-116 is 2940 nM; with MDA-MB-435, 2210 nM; with A549, 1770 nM.

`CCC1(O)CC(=O)OCc2c1cc1n(c2=O)Cc2c-1nc1ccc(OC)cc1c2C(=O)c1ccc(Cl)cc1` (racemic): the IC50 in the assay with HCT-116 came to 3020 nM; with MDA-MB-435, 2090 nM; in the assay with A549 it was 665 nM.

Regarding `CCC1(O)CC(=O)OCc2c1cc1n(c2=O)Cc2c-1nc1ccc(OC)cc1c2C(=O)c1ccc(F)cc1` (racemic), the figures for the IC50 in the assay with HCT-116, with MDA-MB-435 and in the assay on A549 were 13100 nM, 15900 nM and 7790 nM, respectively.

Take `CCC1(O)CC(=O)OCc2c1cc1n(c2=O)Cc2c-1nc1ccc(OC)cc1c2C(=O)c1ccc(C)cc1` (racemic): the values for the IC50 in the assay with HCT-116, with MDA-MB-435 and with A549 were 8170 nM, 7170 nM and 3390 nM, respectively.

On to `CCC1(O)CC(=O)OCc2c1cc1n(c2=O)Cc2c-1nc1ccc(OC)cc1c2C(=O)c1ccc(C(F)(F)F)cc1` (racemic), for which the “topoisomerase I inhibition” value in assay [1] was “Active”. Moreover, the IC50 was determined as 1910 nM with HCT-116, 1480 nM in the assay with MDA-MB-435 and 625 nM in the assay with A549.

As to `CCC1(O)CC(=O)OCc2c1cc1n(c2=O)Cc2c-1nc1ccc(OC)cc1c2C(=O)c1ccc(OC)cc1` (racemic), the IC50 amounted to 2070 nM in the assay on HCT-116, 16300 nM with MDA-MB-435 and 9250 nM with A549.

As to `CCC1(O)CC(=O)OCc2c1cc1n(c2=O)Cc2c-1nc1ccc(OC)cc1c2C(=O)c1cc(C)cc(C)c1` (racemic), the IC50 in the assay on HCT-116 was 26300 nM; in the assay on MDA-MB-435, over 100000 nM; with A549, 48000 nM.

As to `CCC1(O)CC(=O)OCc2c1cc1n(c2=O)Cc2c-1nc1ccc(OC)cc1c2C(=O)c1ccc2ccccc2c1` (racemic), the results for the IC50 with HCT-116, with MDA-MB-435 and with A549 were 22800 nM, over 100000 nM and over 100000 nM, respectively.

For `CC[C@@]1(O)C(=O)OCc2c1cc1n(c2=O)Cc2cc3c(CN(C)C)c(O)ccc3nc2-1` [TOPOTECAN], the IC50 was 1100 nM in the assay with HCT-116, 448 nM with MDA-MB-435 and 3160 nM in the assay with A549.

These data come from ChEMBL document CHEMBL1781993, “Synthesis and biological evaluation of novel 7-acyl homocamptothecins as Topoisomerase I inhibitors” (Eur J Med Chem, 2011).
